Granule exo inh = blocks lytic granule exocytosis; TALL-104 LAMP-1 surface exposure, flow cytometry; cells stimulated with thapsigargin and PMA; inhibition, % at 10 µM; 360,000 compounds, 0.66% hits; AID 651702;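 active means inhibition above about 55%, limit read from the data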
MC4R ag barr = activates human MC4R beta-arrestin recruitment. U2OS MC4R beta-arrestin complementation, luminescence; percent of melanotan II response, DMSO zero. P32245. 360,000 compounds, 0.98% hits. activation, % at 8.9 µM;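 active means activation above a per-plate cutoff, the mean activation of sample wells on that plate plus 3 SD, cut at about 8% in these data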
EP2 modulator = modulators of human EP2 prostaglandin E2 receptor. 260,000 compounds, 0.83% hits. P43116. induction, % at 25 µM. EP2-expressing cells, cAMP HTRF FRET, PGE2 co-stimulation;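 active means compounds whose cAMP rise, as percent of the full-agonist control response, exceeds 60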;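 further: rat C6 glioma line stably carrying human EP2 under a CMV promoter; the protocol text gives 20 µM as final concentration; 100% = response of wells given 1 µM PGE2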
Target sequence (P43116 whole entry, looked up): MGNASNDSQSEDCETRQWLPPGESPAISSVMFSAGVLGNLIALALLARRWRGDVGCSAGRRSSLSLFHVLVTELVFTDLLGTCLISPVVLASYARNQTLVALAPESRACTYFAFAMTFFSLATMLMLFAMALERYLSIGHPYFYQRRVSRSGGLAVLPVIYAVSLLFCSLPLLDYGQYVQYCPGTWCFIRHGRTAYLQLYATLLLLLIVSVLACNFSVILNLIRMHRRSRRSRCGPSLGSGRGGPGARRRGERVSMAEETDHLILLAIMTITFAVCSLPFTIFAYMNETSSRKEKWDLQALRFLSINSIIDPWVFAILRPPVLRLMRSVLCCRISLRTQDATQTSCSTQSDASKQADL
EP2 antag = inhibitors of human EP2 prostaglandin E2 receptor; P43116; C6 glioma cells expressing human EP2, cAMP TR-FRET; cells stimulated with saturating PGE2; inhibition, % at 25 µM; 260,000 compounds, 0.52% hits; AID 1422;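 active means percent inhibition above 40 after rounding to a whole number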;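 further: rat C6 glioma host cells with rolipram phosphodiesterase inhibitor present; the protocol text gives 20 µM as final concentration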
T cell modulator = T cell immune modulation candidate. 2C CD8+ T cell-vesicle binding, flow cytometry; hits give low values. response (vesicle binding), % at 7 µM. 330,000 compounds, 0.068% hits. AID 2052;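 active means response, share of CD8 T cells binding vesicles, and their 90th percentile fluorescence all below set limits, cut at about 80% in these data, passing the limit was not always enough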;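 further: values below 100% mean blocked vesicle binding to the CD8+ T cells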
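Assay system – 2C mouse CD8+ T cells · Also added – QL9-loaded Drosophila micro-vesicles · Timing – Cell–vesicle co-incubation 1.5 h at 37 °C, staining 20 min on ice · Signal – flow cytometry of vesicle-bound cells · Measure – percent CD8+ FL2 mean versus row control · Controls – Peptide-free naked vesicles (low) and QL9 vesicles with 0.7% DMSO vehicle (high)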
MC4R antagonist = blocks human MC4R cAMP signaling; P32245; MC4R-expressing cells, MTII-stimulated cAMP, LANCE TR-FRET; inhibition, % at 6.5 µM; 360,000 compounds, 0.48% hits; AID 540295;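 active means inhibition above its plate's cutoff, the mean of tested wells on that plate plus 3 SD, cut at about 29% in these data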;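 further: 0% = Melanotan II alone and 100% = Melanotan II plus saturating MCL0020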
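material = U2OS cells stably expressing human melanocortin 4 receptor (MC4R) | also added = Melanotan II challenge | dosing = single nominal compound dose of 6.5 µM | detection = TR-FRET with Eu-cAMP and labeled anti-cAMP, 671 nm | replication = singlicate | timing = compound 30 min, challenge 1 h, detection 1 h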
EP2 cAMP induct = human EP2 receptor cAMP induction, negative in counter-screens; shares compounds with EP2 modulator; C6 glioma EP2 cells, cAMP HTRF induction; plus low (about EC15) PGE2 agonist; calls only at 20 µM (by protocol); 1,300 compounds, 47% hits; AID 1080;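 active means cAMP induction above 50% in the main assay while under 30% in all four parallel counter assays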;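 further: rat C6 glioma cells stably expressing human EP2 receptor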
cAMP nonselect = U2OS forskolin cAMP inhibition counter-screen. shares compounds with MC4R antagonist. parental U2OS, LANCE TR-FRET. inhibition, % at 6.5 µM. 1,600 compounds, 26% hits. AID 602193;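 active means mean inhibition over triplicates above the low-control well mean plus 3 SD, set per campaign, cut at about 13% in these data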;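 further: signal is single emission at 671 nm which falls as cellular cAMP rises; 0% = forskolin-stimulated wells and 100% = buffer without forskolin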
MC4R antag conf = human MC4R cAMP antagonism confirmation; shares compounds with MC4R antagonist; MC4R-expressing cells, MTII-stimulated cAMP, TR-FRET; inhibition, % at 6.5 µM; 1,600 compounds, 27% hits; in the data active means inhibition above about 29%;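 further: 0% = agonist stimulated wells alone and 100% = agonist stimulated wells plus saturating reference antagonist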
MC4R barr ag = human MC4R beta-arrestin agonism confirmation; 2,400 compounds, 31% hits; AID 602192; U2OS MC4R beta-arrestin recruitment, luminescence; scaled DMSO 0%, Melanotan II 100%; activation, % at 8.9 µM; shares compounds with MC4R ag barr;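 active means mean activation across replicates above the hit cutoff set in the earlier primary screen, cut at about 8% in these data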
MOR DOR agonist = counter-screen for MC4R agonists: agonists of mu-delta opioid heterodimer; AID 602194; activation, % at 9.2 µM; shares compounds with MC4R ag barr; U2OS PathHunter beta-arrestin, beta-gal luminescence; percent of deltorphin B response, DMSO zero; 2,400 compounds, 5.8% hits;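 active means mean activation across replicates exceeds the hit threshold derived in the earlier primary screen, cut at about 18% in these data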;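 further: 100% = deltorphin B at 0.9 µM final and 0% = DMSO alone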
Granule exo CP1 = lytic granule exocytosis inhibition; AID 651954; TALL-104 cells, LAMP-1 externalization, flow cytometry; stimulated with PMA plus thapsigargin; 1,500 compounds, 11% hits; inhibition, % at 10 µM; shares compounds with Granule exo inh; in the data active means inhibition above about 60%;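 further: 0% = stimulated vehicle wells and 100% = unstimulated wells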
The depositor's hits bear a star; i = inactive; nt = no result given; + = active, no number. Compounds with a hit are over-represented: about 2.6% of the library has one in this group of screens.

SMILES	Granule exo inh	MC4R ag barr	EP2 modulator	EP2 antag	T cell modulator	MC4R antagonist	others
CSc1nc2nccc(-c3ccc(-c4ccccc4)cc3)n2n1	-1	11*	70*	10	242	20	EP2 cAMP induct=i;MC4R barr ag=1;MOR DOR agonist=4
COc1ccc(OC)c(-c2csc(N(C)C(=O)C3CCCCC3)n2)c1	nt	nt	-14	25	nt	nt
CCCn1c(O)c(N=NC(=O)c2ccco2)c2ccccc21	-1	-1	5	8	361	-9
Clc1ccc(CNCc2cccs2)c(Cl)c1	-3	11*	8	13	385	14	MC4R barr ag=2;MOR DOR agonist=4
CN(C)N1C(=O)CC(N2CCCC2)C1=O (configuration not stated)	0	2	19	2	93	27
COCCNc1nc(Nc2ccccc2Cl)c2sccc2n1	17	0	nt	nt	nt	-14
COc1ccc(Cl)cc1Nc1nc(-c2sc(NC(=O)c3ccco3)nc2C)cs1	-2	-1	-9	17	360	10
Cc1cc(C)n(-c2nc3ccccc3nc2Nc2ccc3[nH]c(=O)[nH]c3c2)n1	3	19*	83*	9	137	3	EP2 cAMP induct=i;MC4R barr ag=9.6*;MOR DOR agonist=2
O=C(Nc1nc2ccc(SC(F)F)cc2s1)c1ccc(NS(=O)(=O)c2ccc(F)c(F)c2)cc1	76*	35*	-48	12	112	37*	cAMP nonselect=2;MC4R antag conf=-3;MC4R barr ag=34*;MOR DOR agonist=3;Granule exo CP1=104*
Cc1cc(=O)[nH]c(N/N=C/c2c(C)nn(-c3ccccc3)c2Cl)n1	4	1	-14	5	546	22
Cc1ccc(N2CCCCn3c2nc2c3c(=O)n(CC(=O)O)c(=O)n2C)cc1	-1	2	21	10	245	3
O=Nc1c(-c2c(O)[nH]c3cc(Br)ccc23)[nH]c2ccccc12	27	14*	nt	nt	263	62*	cAMP nonselect=5;MC4R antag conf=56*;MC4R barr ag=0;MOR DOR agonist=3
Cc1ccc(CC(=O)N2CCN(c3cccc(C(F)(F)F)c3)CC2)cc1	-2	3	14	19	326	33*	cAMP nonselect=-1;MC4R antag conf=0
O=C1NC(=O)C2C3c4ccccc4C(c4ccccc43)C12 (configuration not stated)	5	-1	11	6	551	28
CC(C)Cc1ccc(C(C)CC2=CCC(CN(C)C)C2=O)cc1 (configuration not stated)	66*	7	nt	nt	nt	39*	cAMP nonselect=2;MC4R antag conf=46*;Granule exo CP1=-4
O=C(COc1ccccc1)Nc1cc(C(F)(F)F)ccc1N1CCCC1	74*	2	79*	19	200	0	EP2 cAMP induct=i;Granule exo CP1=-13
COc1ccc(C(=O)C=CNNC(=O)c2ccc(Cl)cc2)cc1	2	-1	nt	nt	135	17
O=C(O)CCN1C(=O)/C(=C/c2cn(-c3ccccc3)nc2-c2cccs2)SC1=S	1	27*	71*	4	nt	9	EP2 cAMP induct=+;MC4R barr ag=1;MOR DOR agonist=2
Cc1nc(CCNC(=O)Cc2ccc(Cl)cc2)cs1	-1	-2	15	9	369	-2
S=c1[nH]c(-c2ccccc2)cn1/N=C/c1cccc2ccccc12	2	0	-64	10	389	29*	cAMP nonselect=1;MC4R antag conf=-6
CCSc1nnc(-c2ccc(Cl)cc2)c2ccccc12	1	19*	66*	3	363	2	EP2 cAMP induct=i;MC4R barr ag=-2;MOR DOR agonist=3
CC1(C(=O)O)CCCN(C(=O)c2ccc(F)cc2Cl)C1 (configuration not stated)	3	-1	nt	nt	nt	1
CSc1nc(N)nc(SCC(=O)OC(C)C)c1C#N	-3	-2	-1	6	314	-8
O=C(NCc1ccccc1)C(c1ccco1)N(C(=O)c1csnn1)c1ccccc1 (configuration not stated)	-15	-2	nt	nt	334	10
O=C(c1ccco1)N(CCC(c1ccccc1)c1ccco1)Cc1ccc(F)cc1 (configuration not stated)	59*	-2	70*	4	198	2	EP2 cAMP induct=+;Granule exo CP1=-11
